Results reported in ChEMBL document CHEMBL1124598, “Benzofuro[2,3-c]pyridin-6-ols: synthesis, affinity for opioid-receptor subtypes, and antinociceptive activity” (J Med Chem, 1989).

Test system: Mus musculus
Test: Analgesic activity 30 min after subcutaneous administration in mouse by using PQW test
Type: functional
Conditions: sc, 0.5 h
Summary of the method: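 Male CF-1 mice (18-23 g), ten per dose; compound given sc, then 30 min later phenylquinone 3.75 mg/kg in 5% aqueous ethanol ip. Mice observed 10 min in free-moving cages for abdominal stretching. ED50 determined with 95% confidence limits.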

Compound `CC[C@@]12CCN(CC3CCCC3)C[C@@H]1Oc1ccc(O)cc12` has an ED50 of 0.0521 µmol/kg.

`CCCN1CC[C@@]2(CC)c3cc(O)ccc3O[C@H]2C1` was tested, and the ED50 was 0.0051 µmol/kg.

With `CC[C@@]12CCN(C)C[C@@H]1Oc1ccc(O)cc12` the ED50 was 0.005 µmol/kg.

`CC[C@@]12CCN(CC3CCC3)C[C@@H]1Oc1ccc(O)cc12` was tested, and the ED50 was 0.00145 µmol/kg.

In the case of `CC[C@@]12CCN(Cc3ccoc3)C[C@@H]1Oc1ccc(O)cc12`, the ED50 is reported as 0.0512 µmol/kg.

Work on `CC[C@@]12CCN(CC3CCCO3)C[C@@H]1Oc1ccc(O)cc12` (some centres undefined) yielded an ED50 of 0.005 µmol/kg.

Work on `CC[C@@]12CCN(Cc3ccco3)C[C@@H]1Oc1ccc(O)cc12` yielded an ED50 of 0.0908 µmol/kg.

For `CC[C@@]12CCN(CC3CC3)C[C@@H]1Oc1ccc(O)cc12`, the ED50 was 0.00119 µmol/kg.

In the case of `CC[C@@]12CCN(CCc3ccccc3)C[C@@H]1Oc1ccc(O)cc12`, the ED50 is reported as 0.00037 µmol/kg.
